Data taken from ChEMBL document CHEMBL4316597, “Design, Synthesis, and Biological Evaluation of Itaconic Acid Derivatives as Potential Anti-Influenza Agents” (J Med Chem, 2019).

Tests used:
[1] = Selectivity ratio of CC50 for MDCK cells to EC50 for oseltamivir resistant-Influenza A virus A/TW/6663/09 (H1N1); type: toxicity; details: dog, read-out: Ratio CC50/EC50
How it was run: (§1)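 MDCK cells (2 × 10^4/well, E10, 16–24 h) infected at nine-fold TCID50 with compound for 72 h, 37 °C, 5% CO2. Cells were fixed in 4% paraformaldehyde and stained with crystal violet; EC50 is from Reed–Muench. For CC50, cells had compound alone for 72 h, then MTT 3 h, DMSO, A570, Reed–Muench. SI = CC50/EC50; three independent experiments.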

Influenza A virus [2] = assay: Antiviral activity against oseltamivir resistant-Influenza A virus A/TW/6663/09 (H1N1) infected in MDCK cells after 72 hrs by crystal violet-staining based assay; type: functional, organism-based
How it was run: (§2)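 Cells seeded at 2 × 10^4/well in E10 (DMEM, 10% FBS), 16–24 h at 37 °C/5% CO2, washed with DPBS, then infected at nine-fold TCID50 with or without serial compound concentrations. Influenza is run in MDCK and enterovirus/rhinovirus in RD. Incubated 72 h, fixed in 4% paraformaldehyde, stained with 0.1% crystal violet, and read for cell density. EC50 = 50% CPE inhibition by Reed–Muench; mean ± S.D. of at least three runs.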

Influenza A virus [3] = assay: Antiviral activity against oseltamivir resistant-Influenza A virus A/TW/7855/09 (H1N1) infected in MDCK cells after 72 hrs by crystal violet-staining based assay; type: functional, organism-based; how it was run: as §2
[4] = Selectivity ratio of CC50 for MDCK cells to EC50 for oseltamivir resistant-Influenza A virus A/TW/7855/09 (H1N1); type: toxicity; details: dog, read-out: Ratio CC50/EC50; how it was run: as §1

Compound: C=C(CC(=O)Nc1ccc(F)cc1F)C(=O)Nc1ccc(F)cc1F
- selectivity ratio [1]: 18
- EC50 (Influenza A virus [2]): 4.83 µM
- EC50 (Influenza A virus [3]): 2.6 µM
- selectivity ratio [4]: 33
